Read-outs that look alike come from different tables or passages of the source. Ends that are not written are not given here. Peptide text beside a SMILES is read from it.
B1: NS3 domain of HCV genotype-4 (domain or fragment)
chain: APITAYAQQTRGLFSTIVTSLTGRDTNENCGEVQVLSTATQSFLGTAVNGVMWTVYHGAGAKTISGPKGPVNQMYTNVDQDLVGWPAPPGVRSLAPCTCGSADLYLVTRHADVIPVRRRGDTRGALLSPRPISILKGSSGGPLLCPMGHRAGIFRAAVCTRGVAKAVDFVPVESLETTMRSP

Legend:
[1] = test system: NS3 domain of HCV genotype-4; test: Differential static light scattering; assay type: binding
NS3 genotype-4 = target: T1, NS3 genotype-4 (Hepatitis C virus genotype 4a, UniProt O39929); test: Fluorescence anisotropy, dissociation constant of FITC-NS4A with NS3; assay type: binding, HCV genotype-4
T1 sequence (O39929 1027-1657 limits assumed): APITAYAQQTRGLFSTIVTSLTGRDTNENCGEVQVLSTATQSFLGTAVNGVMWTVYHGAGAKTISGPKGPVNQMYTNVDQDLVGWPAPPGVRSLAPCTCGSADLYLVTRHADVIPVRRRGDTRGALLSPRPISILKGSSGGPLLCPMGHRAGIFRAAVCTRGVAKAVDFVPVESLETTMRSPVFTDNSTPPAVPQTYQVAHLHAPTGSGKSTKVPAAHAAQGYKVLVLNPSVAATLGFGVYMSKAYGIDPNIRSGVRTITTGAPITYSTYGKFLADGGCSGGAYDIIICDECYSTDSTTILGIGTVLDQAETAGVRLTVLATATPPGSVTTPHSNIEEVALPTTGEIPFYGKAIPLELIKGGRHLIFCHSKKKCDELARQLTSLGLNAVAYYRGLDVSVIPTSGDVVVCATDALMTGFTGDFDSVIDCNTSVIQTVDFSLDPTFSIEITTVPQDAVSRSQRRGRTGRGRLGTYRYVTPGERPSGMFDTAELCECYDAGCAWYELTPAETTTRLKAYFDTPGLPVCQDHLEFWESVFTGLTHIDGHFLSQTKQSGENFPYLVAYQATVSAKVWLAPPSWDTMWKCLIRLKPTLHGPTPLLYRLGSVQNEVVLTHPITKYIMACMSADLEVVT
Method in brief: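 His-tagged HCV-4 NS3 domain (expressed in E. coli Rosetta (DE3) pLysS, Ni-NTA purified) serially diluted in 20 mM HEPES, 10 mM DTT, 200 mM NaCl, pH 7.6, with 0.1 µM FITC-labelled NS4A 21'-34' core peptide. Shaken at room temperature for 15, 45, 90 and 120 min. Fluorescence anisotropy read at 480/520 nm. Kd fitted with a single-binding-site model at 90 min.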

[2] = target: T2, fluorescein isothiocyanate-labeled NS4A(21'-34') core peptide (hepatitis C virus, also: FITC label, position not given here); test: fluorescence polarisation
T2 peptide: KKGSVVIVGRIVLSGKK

[3] = target: B1; test: differential static light scattering
[4] = target: B1; test: differential static light scattering
[5] = target: B1; test: differential static light scattering
[6] = target: B1; test: differential static light scattering
[7] = target: B1; test: differential static light scattering
[8] = target: B1; test: differential static light scattering
[9] = target: B1; test: differential static light scattering

For GSxG23VIVGRIVLSG [Pep-15], the “Tagg shift higher than that of the native NS4A” value ([1]; 2:1 ratio, room temperature, 2 h) was 1.07 °C and the “binding affinity by DSLS compared with the native peptide” value ([1]; all conditions (Fig. S6)) was “higher binding affinity than the native peptide”.

Work on `CC[C@H](C)[C@H](NC(=O)[C@H](CCCNC(=N)N)NC(=O)CNC(=O)[C@@H](NC(=O)[C@@H](NC(=O)[C@@H](NC(=O)[C@@H](NC(=O)[C@H](CO)NC(=O)CNC(=O)[C@H](CCCCN)NC(=O)[C@@H](N)CCCCN)C(C)C)C(C)C)[C@@H](C)CC)C(C)C)C(=O)N[C@H](C(=O)N[C@@H](CC(C)C)C(=O)N[C@@H](CO)C(=O)NCC(=O)N[C@@H](CCCCN)C(=O)N[C@@H](CCCCN)C(=O)O)C(C)C` [NS4A] (H-KKGSVVIVGRIVLSGKK-OH) yielded a Kd (NS3 genotype-4) of 169 ± 3.7 nM.

B1 showed a Kd [2] of 169 ± 3.7 nM.

With KKGSVVIVGRIVLSGKK [native NS4A(21'-34') core peptide (KK-GSVVIVGRIVLSG-KK)] the ΔTagg [3] was 1.97 °C, the ΔTagg [4] was 1.62 °C and the ΔTagg [5] was 3.16 °C. It also gave a ΔTagg [6] of 2.09 °C, a ΔTagg [7] of 0.998 °C and a ΔTagg [8] of 2.83 °C. The ΔTagg [9] was 1.71 °C.

— publication PMC7195562 (Journal of Advanced Research, 2020)
